From the EternaBench riboswitch data

System: MS2 coat protein
Experiment: apparent Kd, MS2 coat protein; higher = weaker binding; RNA-MaP array; FMN 200 µM where present
In short: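 The apparent Kd comes from binding curves fitted cluster by cluster, filtered, and summarised as a median. Those curves followed SNAP-549-labelled MS2 coat protein from 0.7 or 1.5 nM, doubling to 3 µM, on Illumina sequencing-chip clusters where stalled E. coli RNA polymerase had transcribed the designs, without and then with constant ligand. The buffer was 100 mM Tris-HCl pH 7.5, 80 mM KCl, 4 mM MgCl2, BSA, DTT, yeast tRNA and Tween-20, and green signal was normalised to red-channel RNA signal and control-cluster median Fmax.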

[1] = designed as: OFF switch for flavin mononucleotide, no ligand
[2] = ligand present: flavin mononucleotide, designed as: OFF switch for flavin mononucleotide
[3] = designed as: ON switch for flavin mononucleotide, no ligand
[4] = ligand present: flavin mononucleotide, designed as: ON switch for flavin mononucleotide

| Sequence | apparent Kd [1] [nM] | apparent Kd [2] [nM] | apparent Kd [3] [nM] | apparent Kd [4] [nM] |
| --- | --- | --- | --- | --- |
| GUUUGGGCAGGAUAUACAUGAGGAUCACCCAUGUGUUUUUUGUGUGUUUUGUUAUCGUGUAGAAGGGUUCGGGC | 68.5 | 147 | – | – |
| ACAGCGUGAGGAUAUACAUGAGGAUCACCCAUGUAUGGCAGGUUAUCCUGUCGUAAGUGUAGAAGGCACGCUGU | 20.4 | 58.5 | – | – |
| CAGAAGUCAGGAUAUGCAUGGCGGGACUUGCGUCGUGGCGUGCAGAAGGGACAUGAGGAUCACCCAUGUAAAGC | 50.9 | 51.2 | – | – |
| UGAUCUUACAUGAGGAUCACCCAUGUAGGCCUGUAACUAACCAGAAGGCACGUAGAGUAAAACAGUGAGGAUAUGGAUGACGUA | – | – | 22.4 | 9.35 |
| ACAUGACAUGAGGAUCACCCAUGUGAGGAUAUGCGAAAAAAAUUUUUAAAAAAAAUUGGCAGAAGGCACAAAAU | 121 | 139 | – | – |
| CGAGUUUUUGAGAAGGCAUAUUAUAUUAUACCACAUGUUUACAUGAGGAUCACCCAUGUUUCCUAUGAGGAUAUCAGAAUAUCG | 11.8 | 10 | – | – |
| GCCGUGUUAGGAUAUUAAAGACCUGCGCCGAGCGCAGGAAGUAAGAAGGAACAUGAGGAUCACCCAUGUGUCCG | 18.1 | 16.1 | – | – |
| GCUAUAGAUGUAGGAUAUCAUAUAGAAGCUAUGUGAGAAGGACAUGAGGAUCACCCAUGUCAAUGGAUGGAGCGAAGUUAUGGC | 43.4 | 57.7 | – | – |
| UGUAAUGCUAUUGCAGAGGUUUAGAAGGAUAUACAUCGACAUGACCGUACAUGAGGAUCACCCAUGUAGAAGGUCUAACUUCUU | 4.95 | 4.91 | – | – |
| CAGUACUGAGGAUAUACAUGAGGAUCACCCAUGUAUCCUAGCUAGGAAACUAGCAAAAGUAGAAGGCAGUACUG | 16 | 156 | – | – |
| GGUGCGUUUGUGAGGAUAUGCUGGUCCUUGGAUCAGCAGAAGGCACAUGAGGAUCACCCAUGUGGUGUCGGUCC | 416 | 37.6 | – | – |
| AGGAGAAAUGUAGGAUAUGGGUAUAUAUAUGGGCAAAGCGCAUAUAUAUACCCAGAAGGACAUGAGGAUCACCCAUGUUUCCCU | 12.5 | 12.9 | – | – |
| AAACACGAUCGAGGAUAUCAUGCUUACGUCCCGGAUCCAUAAACAUGAGGAUCACCCAUGUGAUAUGAGAAGGCGAUAGUCAUA | 19.5 | 26.9 | – | – |
| CUCAUGUGAGGAUAUGUGAUCUGCUUUCUGUGUAGAUGAUCACAGAAGGCACAUGAGGAUCACCCAUGUAGAUC | 70.5 | 29.6 | – | – |
| ACGGCUUAGUCAGGAUAUACAAGAUUGUGAGACUACAUGAGGAUCACCCAUGUAGAAGGGACUAAUCGUCUGAACAUUGCUUUC | 7.58 | 22.1 | – | – |
| AUGAGUAAAGCAGGAUAUCUAUUGUCUCUGUAACAUGAGGAUCACCCAUGUAGAGAAGGGCUAAGUCUUACUCUUCGGAGUUGA | 14.2 | 13.7 | – | – |
| AAACUCAUGCAGAAGGGACAAACGGGUGGGAUCUGCAUGUGCACAUGAGGAUCACCCAUGUGGUGUCAGGAUAUGCUGGGCACG | 102 | 75.2 | – | – |
| CGGCAAAGGAAGGAUAUGCUAGACGAAAGUCUAGCAGAAGGUCCUACAUGAGGAUCACCCAUGUGUCCUAGCCG | 45.4 | 55.1 | – | – |
| AGAUCCUGAGUCAGGAUAUAGAGACGGUAGUCGGGCUAGAAGGGACAUGAGGAUCACCCAUGUGGGUUCGGGCC | 14.2 | 19.3 | – | – |

| Sequence | apparent Kd [1] [nM] | apparent Kd [2] [nM] | apparent Kd [3] [nM] | apparent Kd [4] [nM] |
| --- | --- | --- | --- | --- |
| GUAGCAUGAUUAGGAUAUUCAGCGAAUAGAUUGACAUGAGGAUCACCCAUGUGGCGAAAGCCGAGGGAGAAGGGAUGAUGCUAC | – | – | – | 47.4 |
| AUUUAUGGCCAGAAGGACAUGAGGAUCACCCAUGUAGGAUAUGGACGAUUUUACUCGGCGGUUUGUUUAGGAAGCACCGGCGGU | – | – | 8 | 6.32 |
| CAGGUAGACUGAGGAUAUACAAAGACCUAGUUUAUCUAGGUCAAAAUCACAUGAGGAUCACCCAUGUAGAAGGCAGUCUGCCUG | 15.7 | 26 | – | – |
| GAUCUCGUAGUGAGGAUAUUGCUCAUAGACAAUAGUAAGAAGGCACAUGAGGAUCACCCAUGUCGAGUGAGGUU | 69.9 | 143 | – | – |
| UGUUGUAUUACAGGAUAUCUAGUAUUUUGAUUUAGAGAAGGGUAUUCACAUGAGGAUCACCCAUGUAUAUACGAGGAAGUUGUG | – | – | 52.4 | 57.4 |
| UUGUUGUAUGUAGGAUAUGCAUAUUAUUAUUAUGCAGAAGGACAUGAGGAUCACCCAUGUAUGUUAUUAUUAUGUGUUAUGUGU | 44 | 71.5 | – | – |
| GGUUGACAAAGUCAACCAAUUCGAACAUGAGGAUCACCCAUGUAGGAUAUGCUACUCAAAGAGUAGCAGAAGGACAUGUGCCUU | 34.3 | 188 | – | – |
| GUACUGUAGUGAGGAUAUACGAGUGCGAUAGCACGGCGAUCCAUUUAUACAUGAGGAUCACCCAUGUAGAAGGCACUUCAGUAC | 6.15 | 65.6 | – | – |
| AAGACUAGAGGAUAUACAUGAGGAUCACCCAUGUAACUGUCAGGUGACUGACGGAGAUGUAGAAGGCUAGUCAA | 19.6 | 43.2 | – | – |
| GUAUAUAGUGUGAGGAUAUGCUGGUCCUUGGAUCAGCAGAAGGCACAUGAGGAUCACCCAUGUAGUUAAAUAUA | 34.4 | 82 | – | – |
| AGGAAACAUGAGGAUCACCCAUGUAAAAGGUGGUUAGGAUAUGCGAUAAUAAAAAUAAUAGCAGAAGGGACAAGAA | – | – | 511 | 432 |
| CCAUUCAGAGGAUAUGCGCAUAGAUAAGACUUUUUUUCUUAACAUGAGGAUCACCCAUGUAGAAGGCUGUACCC | 21.6 | 19.4 | – | – |
| GUAGCACAAGUUAACAUGAGGAUCACCCAUGUCAGAAGACAUGAGGAUAUGGAUGUGAAGAUAAUCCAGAAGGCAUAAUGCUAA | – | – | 774 | 131 |
| CCGGCGUCAGGAUAUCCAAUAUAUGACAUGAGGAUCACCCAUGUUUCCACUCGUACCUCCGGAGAAGGGACGAAUA | 28.1 | 24.5 | – | – |
| GCCAAUACCGAGGAUAUCCUGAAGCACAUAUCUGGAGAAGGCGGUACAUGAGGAUCACCCAUGUGCUCGUGAGA | 21.6 | 33 | – | – |
| ACUAUACGAGGAUAUGCUGUCAGUACUCCGAGGUUAGUUUGACAUGAGGAUCACCCAUGUAGAAGGCGUUUACU | 24.8 | 22.2 | – | – |
| CUCUUGUCAGGAUAUUAUGGACGAUAGCAGGACUACGUCAGUGAGAAGGGACAUGAGGAUCACCCAUGUAAAAU | 82 | 67.2 | – | – |
| CGCAGGAUACAGAAGGAGUUAUUGAGAGGUUUACUAGGAUAUGUUCACAUGAGGAUCACCCAUGUCAUAUGGUUUUUUAUUGCG | 12.5 | 11.7 | – | – |
| GUGUAGAGAGGAUAUACAUGAGGAUCACCCAUGUGAAUAAGAUAGAAUAAGAUAAAGUGUAGAAGGCUUAGUGU | 33.5 | 25.9 | – | – |

| Sequence | apparent Kd [1] [nM] | apparent Kd [2] [nM] | apparent Kd [3] [nM] | apparent Kd [4] [nM] |
| --- | --- | --- | --- | --- |
| UCAUUUUACACAGGAUAUACUCAUAUACAGUUGUUUGGCUCUUACAUGUUAGUAGAAGGGUGCAACAUGAGGAUCACCCAUGUA | – | – | 621 | 250 |
| UUUAAUCGAAACAUGAGGAUCACCCAUGUGUUGUAAUUAACAUAGGAUAUUUGUAUACUUUUAUAAGAGAAGGAUGAUAAUACU | – | – | 21.2 | 15.8 |
| UAGUAUAAGGGCAUUAAACAUGAGGAUCACCCAUGUACGAUAGAGGAUAUGCAUUUCAGUUGAGAGUAGAAGGUUAGAGAAGGG | 44.5 | 46.3 | – | – |
| AAAGGUACAGGAUAUGCGUGGAAAAAGUGUAUUCAAAAAAAACAUGAGGAUCACCCAUGUAGAAGGGUACCAAA | 81 | 269 | – | – |
| GACGUCGGAAGUCGACGCCACUACAAGGAUAUGCACAUGAGGAUCACCCAUGUUACGAAAUCGUAGCAGAAGGUGUAGUCGUCU | – | – | 245 | 24 |
| ACUAAUAGAGGAUAUACAGUUUAUUACAUGAGGAUCACCCAUGUUCUUCAAUGUAUAUAAGUAGAAGGCUAUGGAA | 43.3 | 187 | – | – |
| GGCAUAAACGAGGAUAUCGUUACGGAAACGUAACGAGAAGGUGUAACAUGAGGAUCACCCAUGUUCCUCAAGCC | 30.5 | 33 | – | – |
| ACGAGGGUUACAGGAUAUGAAGCUAAAACGGCGUUAGAAGGGUAUACAGAGUUACAUGAGGAUCACCCAUGUUGUGACUUCGAA | 33.6 | 41 | – | – |
| CGAUGUUAUGCAGGAUAUCUCUCUUGUUAGAGGAGAGAAGGGCAUAGGGAGACAUACGCCUUAUUACAUGAGGAUCACCCAUGU | 9.38 | 8.24 | – | – |
| ACAUACAUUCGAGGAUAUCGGUGAUUUAUUUUACGAGAAGGCGAUUUAAGAUUUAUUAUUUUAGACAUGAGGAUCACCCAUGUA | – | – | 27.7 | 24.5 |
| GGACGUCGGAUAAACAUGAGGAUCACCCAUGUAACUAGACAUGAGGAUAUGGAUUCUAAUUGGAUCCAGAAGGUAUCGACGUCC | – | – | 193 | 211 |
| GAGUGGAAGGCCGCUACAUGAGGAUCACCCAUGUGCUAAGCACAGGAUAUCGCGCGGGCCCGGCGCGAGAAGGGUGACGGCCUU | – | – | 1010 | 272 |
| GCACUGGAUGUAGGAUAUCAGGACGAUAAGUCCUGAGAAGGACAUGAGGAUCACCCAUGUCCUAAAACCAGUGCAUAUAAUAUA | 14.4 | 16.7 | – | – |
| CGCUAGUCAGGAUAUACGAACAUGUCAAAAGACGUGAAGGGACAUGAGGAUCACCCAUGUAGAAGGGACUAGCA | 35.7 | 114 | – | – |
| CGCACUGAUAGAGGAUAUGUUUUACAUGAGGAUCACCCAUGUGUACAAGGAUCAAUAUAUUAGUAACAGAAGGCUAUUAGUGCG | 24.7 | 21.5 | – | – |
| GGCCUGUUAGGAUAUUAGUAGUAGUCAGAAUAGACUAUUACUGAGAAGGGACAUGAGGAUCACCCAUGUUGGCC | 17.5 | 19.9 | – | – |
| AAUAACAGAGGAUAUACUGUUUUAUGUGUUUGUUAUUUUGAACAUGAGGAUCACCCAUGUAGAAGGCUGAAUGA | 28.9 | 29.7 | – | – |
| GUUAAGAACUAAGGAUAUUGAAUACAUAUGUUUAACAUGAGGAUCACCCAUGUGGGUUGCGGUAUCGAGAAGGUAGAAUAAUAG | – | – | 115 | 113 |
